ChEMBL document CHEMBL4145455, “Design, synthesis and evaluation of novel phenyl propionamide derivatives as non-nucleoside hepatitis B virus inhibitors” (Eur J Med Chem, 2018)

Assays:
[1] = Cytotoxicity against human HepG2(2.2.15) cells assessed as reduction in cell viability after 72 hrs by MTT assay; type: cell-based
Outline: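 Confluent HepG2 2.2.15 cells exposed to graded compound concentrations for 72 h alongside untreated controls on each plate; viability by MTT uptake, absorbance 490 nm relative to untreated cells; CC50 = concentration killing 50% of cells. Three replicates.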

[2] = tested on: Hepatitis B virus; test: Antiviral activity against HBV infected in human HepG2(2.2.15) cells assessed as inhibition of viral DNA replication at 20 uM after 6 days by RT-PCR method relative to control; type: functional; details: HepG2 2.2.15, 144 h
Outline: (§1)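 HepG2 2.2.15 cells (stable HBV genome; DMEM, 10% FBS, G418 0.38 mg/mL) seeded 2×10^5/well, recovered 24 h, then compound in assay medium (single 20 or 4 μM, or dose series for IC50), medium changed every 2 days; after 6 days HBV DNA extracted and quantified by real-time PCR. Mean ± SD, ≥3 independent experiments in duplicate.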

[3] = tested on: Hepatitis B virus; test: Antiviral activity against HBV infected in human HepG2(2.2.15) cells assessed as inhibition of viral DNA replication after 6 days by RT-PCR method; type: functional, organism-based; details: HepG2 2.2.15, 144 h; outline: as §1
[4] = Selectivity index, ratio of CC50 for human HepG2(2.2.15) cells to IC50 for antiviral activity against HBV infected in human HepG2(2.2.15) cells assessed as inhibition of viral DNA replication; type: toxicity, cell-based; details: read-out: Ratio CC50/IC50
Outline: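 SI calculated as CC50 (72 h MTT, HepG2 2.2.15) divided by IC50 for inhibition of HBV DNA replication measured by real-time PCR.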

[5] = tested on: Hepatitis B virus; test: Antiviral activity against HBV assessed as inhibition of viral DNA replication; type: functional, organism-based
Outline: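 HepG2 cells transiently transfected with wild-type HBV genome, or the rtL180M+rtM204V+rtT184L lamivudine/entecavir-resistant mutant, for 24 h, washed, then exposed in dose-dependent manner; after 72 h HBV DNA replicative intermediate extracted and quantified by real-time PCR. IC50 = concentration giving 50% inhibition of DNA replication; mean ± SD of at least three independent experiments, duplicate measurements.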

[6] = Selectivity index, ratio of CC50 for human HepG2(2.2.15) cells to IC50 for antiviral activity against lamivudine/entecavir resistant HBV harboring reverse transcriptase L180M/M204V/T184L mutant infected in human HepG2(2.2.15) cells; type: toxicity, cell-based; details: read-out: Ratio CC50/IC50
Outline: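 SI = CC50/IC50. CC50 comes from HepG2 2.2.15 cells grown to confluence and treated for 72 h, with MTT absorbance at 490 nm relative to untreated cells, in triplicate. IC50 comes from mutant-plasmid-transfected HepG2 cells treated for 72 h, with HBV DNA measured by real-time PCR.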

[7] = tested on: Hepatitis B virus; test: Antiviral activity against lamivudine/entecavir resistant HBV harboring reverse transcriptase L180M/M204V/T184L mutant infected in human […] after 72 hrs by RT-PCR method; type: functional, organism-based
Outline: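 HepG2 cells (2×10^5 per well) were plated, incubated overnight, then transiently transfected for 24 h with a plasmid carrying the full HBV genome with rtL180M + rtM204V + rtT184L. Medium was discarded, cells washed with PBS, then treated across a dose range in fresh medium for 72 h. Intracellular HBV DNA replicative intermediate was quantified by real-time PCR. IC50 is 50% inhibition of DNA replication.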

[8] = tested on: Hepatitis B virus; test: Antiviral activity against lamivudine/entecavir resistant HBV harboring reverse transcriptase L180M/M204V/T184L mutant infected in human […] cells assessed as inhibition of viral DNA replication at 1 uM after 72 hrs by RT-PCR method relative to control; type: functional
Outline: (§2)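 HepG2 cells (not 2.2.15) were transiently transfected for 24 h with a plasmid carrying the rtL180M + rtM204V + rtT184L mutant HBV genome, alongside wild-type. After a PBS wash, cells received a single concentration (1, 10 or 100 µM) in fresh medium for 72 h. HBV DNA replicative intermediate was measured by real-time PCR and compared with the wild-type group.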

[9] = tested on: Hepatitis B virus; test: Antiviral activity against HBV infected in human […] cells assessed as inhibition of viral DNA replication at 1 uM after 72 hrs by RT-PCR method relative to control; type: functional
Outline: (§3)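 HepG2 cells (2×10^5/well) transfected overnight-plated, 24 h with plasmid carrying wild-type or rtL180M+rtM204V+rtT184L resistant HBV; after PBS wash, fresh medium with lamivudine 100 μM, entecavir 10 μM, or test compounds 1 μM (one at 10 μM) for 72 h; replicative intermediate HBV DNA measured by real-time PCR.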

[10] = tested on: Hepatitis B virus; test: Antiviral activity against HBV infected in human HepG2(2.2.15) cells assessed as inhibition of viral DNA replication at 4 uM after 6 days by RT-PCR method relative to control; type: functional; details: HepG2 2.2.15, 144 h; outline: as §1
[11] = tested on: Hepatitis B virus; test: Antiviral activity against lamivudine/entecavir resistant HBV harboring reverse transcriptase L180M/M204V/T184L mutant infected in human […] at 10 uM after 72 hrs by RT-PCR method relative to control; type: functional; outline: as §2
[12] = tested on: Hepatitis B virus; test: Antiviral activity against HBV infected in human […] at 10 uM after 72 hrs by RT-PCR method relative to control; type: functional; outline: as §3

Compound | CC50 at 72 h [1] [µM] | inhibition at 20 µM [2] [%] | other results
CN(C)CCOc1ccc(/C=C(/NC(=O)c2ccccc2)C(=O)N[C@H](CO)Cc2ccccc2)cc1 | > 100 | 37.5 | –
O=C(N[C@H](CO)Cc1ccccc1)/C(NC(=O)c1ccccc1F)=C(/Br)c1ccccc1 | > 100 | 76.4 | IC50 [3]: 2.44 µM; selectivity ratio [4]: 41
CC(=O)OC[C@H](Cc1ccccc1)NC(=O)[C@H](Cc1ccccc1)NC(=O)c1ccccc1 | > 100 | 60.6 | IC50 [5]: 11.2 µM
CN(C)CCOc1ccc(C[C@H](NC(=O)c2ccccc2)C(=O)N2CCCCC2)cc1 | > 100 | 51.6 | –
O=C(N[C@H](CO)Cc1ccccc1)/C(NC(=O)c1ccccc1)=C(/Br)c1ccc(O)cc1 | 34.3 to 39 | – | selectivity ratio [6]: 11.6; IC50 [3]: 2 µM; IC50 [7]: 2.97 µM; selectivity ratio [4]: 19.5; inhibition at 1 µM [8]: 43.2%; inhibition at 1 µM [9]: 34.8%; inhibition at 4 µM [10]: 63.2%
O=C(N[C@@H](Cc1ccc(O)cc1)C(=O)N1CCCCC1)c1ccccc1 | > 100 | 19.5 | –
O=C(N[C@H](CO)Cc1ccccc1)/C(=C\c1ccc(Br)cc1)NC(=O)c1ccccc1 | 72.7 | – | inhibition at 4 µM [10]: 39%
CN(C)CCOc1ccc(C[C@H](NC(=O)c2ccccc2)C(=O)N2CCOCC2)cc1 | > 100 | 24.9 | –
CN(C)CCOc1ccc(C[C@H](NC(=O)c2ccccc2)C(=O)N[C@H](CO)Cc2ccccc2)cc1 | > 100 | 69.2 | –
C=C1[C@H](CO)[C@@H](O)C[C@@H]1n1cnc2c(=O)[nH]c(N)nc21 [ENTECAVIR] | – | – | inhibition at 10 µM [11]: 17.9%; inhibition at 10 µM [12]: 95.7%
O=C(N[C@H](CO)Cc1ccccc1)/C(=C\c1ccccc1)NC(=O)c1ccccc1F | > 100 | 51.4 | –
O=C(N[C@H](CO)Cc1ccccc1)/C(NC(=O)c1ccccc1)=C(/Br)c1ccccc1 | > 100 | 77.6 | IC50 [3]: 3.86 µM; selectivity ratio [4]: > 25.9
O=C(N[C@H](CO)Cc1ccccc1)/C(=C\c1ccccc1Cl)NC(=O)c1ccccc1 | > 100 | 29.8 | –
